Data reported in ChEMBL document CHEMBL3232989, “First identification of boronic species as novel potential inhibitors of the Staphylococcus aureus NorA efflux pump” (J Med Chem, 2014).
Values after ≈ are worked out from the molar mass of the structure shown.

Tests used:
[1] = test system: Staphylococcus aureus; assay: Toxicity in Staphylococcus aureus ATCC 25923 after 24 hrs by microdilution method; format: organism-based
Outline: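 Mueller–Hinton broth microdilution; inoculum from frozen culture grown 18 h at 37 °C, 10^6 CFU/mL per well. Compounds (10 mg/mL DMSO stock) in 2-fold serial dilutions, highest 128 mg/L, first screened at 100 μg/mL. MIC = complete growth inhibition after 24 h at 37 °C, read at 620 nm and visually; duplicate; ampicillin control.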

[2] = target: T1, Quinolone resistance protein NorA (Staphylococcus aureus) (UniProt P0A0J7); assay: Inhibition of NorA in fluoroquinolone-resistant Staphylococcus aureus 1199B assessed as potentiation of 4 ug/ml of ciprofloxacin MIC at 100 ug/ml after 24 hrs by microdilution method
T1 sequence (whole entry): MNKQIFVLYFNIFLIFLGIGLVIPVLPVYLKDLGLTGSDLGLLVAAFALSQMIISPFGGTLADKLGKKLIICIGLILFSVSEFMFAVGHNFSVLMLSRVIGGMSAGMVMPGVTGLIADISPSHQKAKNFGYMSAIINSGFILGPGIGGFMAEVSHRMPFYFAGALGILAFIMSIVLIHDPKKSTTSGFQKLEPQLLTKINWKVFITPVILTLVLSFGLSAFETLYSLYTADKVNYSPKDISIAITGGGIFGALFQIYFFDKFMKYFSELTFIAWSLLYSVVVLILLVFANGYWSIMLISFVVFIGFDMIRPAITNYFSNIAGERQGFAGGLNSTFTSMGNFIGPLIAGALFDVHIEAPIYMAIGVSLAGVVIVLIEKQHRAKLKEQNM
Outline: (§1)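 Combination with ciprofloxacin 4 μg/mL (MIC/4) against SA-1199B in MH broth microdilution, 10^6 CFU/mL, 24 h at 37 °C, read at 620 nm and visually. Compounds are first screened at 100 μg/mL; actives are 2-fold serially diluted. MMC4 is the lowest inhibitor concentration giving antibacterial activity with subinhibitory ciprofloxacin. Duplicates.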

[3] = test system: Staphylococcus aureus; assay: Toxicity in fluoroquinolone-resistant Staphylococcus aureus 1199B expressing NorA after 24 hrs by microdilution method; format: organism-based; settings: in vitro
Outline: (§2)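 Broth microdilution in Mueller–Hinton broth, 10^6 CFU/mL per well from an 18 h 37 °C culture. Compounds come from 10 mg/mL DMSO stocks as 2-fold serial dilutions, top 128 mg/L. Plates run 24 h at 37 °C and are read at 620 nm and visually. MIC is the lowest concentration with complete growth inhibition. Duplicates; 2-fold variance accepted.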

[4] = test system: Staphylococcus aureus; assay: Toxicity in Staphylococcus aureus ATCC 25923 at 100 ug/ml after 24 hrs by microdilution method; format: organism-based
Outline: (§3)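 Single-point screen at 100 μg/mL of compound alone in MH broth microdilution, 10^6 CFU/mL, 24 h at 37 °C. Growth is read at 620 nm and visually, giving percent growth inhibition. Compounds inhibiting more than 90% then go to MIC determination. Duplicates.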

[5] = test system: Staphylococcus aureus; assay: Toxicity in fluoroquinolone-resistant Staphylococcus aureus 1199B expressing NorA at 100 ug/ml after 24 hrs by microdilution method; format: organism-based; outline: as §3
[6] = Cytotoxicity against human KB cells assessed growth inhibition at 10 uM after 72 hrs by MTS assay; format: cell-based; settings: read-out: GI
Outline: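 KB cells (from NCI) grown in DMEM with 10% FCS, penicillin-streptomycin, fungizone and glutamine, 37 °C, 5% CO2; compounds in DMSO added 24 h after plating (1% DMSO final, controls same). 72 h exposure, then MTS 3 h at 37 °C, absorbance at 490 nm; inhibition = (1 − OD490 treated/OD490 control)×100, triplicate experiments.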

[7] = test system: Staphylococcus aureus subsp. aureus RN4220; assay: Inhibition of MsrA in macrolide-resistant Staphylococcus aureus RN4220 harboring pUL5054 assessed as potentiation of 4 ug/ml of […] erythromycin MIC after 24 hrs by microdilution method (reference value: […] ug/ml)
[8] = test system: Staphylococcus aureus; assay: Antibacterial activity against Staphylococcus aureus ATCC 25923 after 24 hrs by microdilution method; format: functional; settings: ATCC 25923, 24 h; outline: as §2
[9] = test system: Staphylococcus aureus; assay: Antibacterial activity against fluoroquinolone-resistant Staphylococcus aureus 1199B expressing NorA after 24 hrs by microdilution method; format: functional; outline: as §2
[10] = target: T1, Quinolone resistance protein NorA (Staphylococcus aureus); assay: Inhibition of NorA in fluoroquinolone-resistant Staphylococcus aureus 1199B assessed as potentiation of 4 ug/ml of ciprofloxacin MIC at 1 ug/ml after 24 hrs by microdilution method; outline: as §1

SMILES	MIC [1]	Activity [2] [µg/mL]	MIC [3] [µg/mL]	growth inhibition (GI) [4] [%]	growth inhibition (GI) [5] [%]	inhibition at 72 h, 10 µM [6] [%]	Activity [7] [µg/mL]	MIC [8] [µg/mL]	MIC [9] [µg/mL]	fold change (FC) [10]
CC(C)(O)C(C)(C)OB(OC(C)(C)C(C)(C)O)c1cc(Br)cnc1F	>= 64 ug ml-1	64	128 (≈ 305 µM)	< 90	–	–	–	–	–	–
OB(O)c1cccnc1F	>= 64 ug ml-1	8	–	< 90	< 90	4	–	–	–	–
O=Cc1ccc(B(O)O)cc1C(F)(F)F	>= 64 ug ml-1	16	32 (≈ 147 µM)	–	–	100	32	–	–	–
OB(O)c1ccc(Oc2ccc(Cl)nc2)nc1	>= 64 ug ml-1	4	–	< 90	< 90	0	–	–	–	–
OB(O)c1ccccc1Oc1ccccc1	–	32	32 (≈ 150 µM)	–	–	10	32	–	–	–
Cn1nccc1B1OC(C)(C)C(C)(C)O1	>= 64 ug ml-1	8	–	< 90	< 90	0	–	–	–	–
COc1ccc(B(O)O)cn1	>= 64 ug ml-1	4	–	< 90	< 90	0	–	–	–	–
OB(O)c1ccc(Br)cc1	–	2	> 128	–	–	0	–	–	–	–
Cc1cc(B(O)O)cnc1Cl	>= 64 ug ml-1	4	> 128	< 90	–	0	–	–	–	–
O=C(O)c1cn(C2CC2)c2cc(N3CCNCC3)c(F)cc2c1=O [CIPROFLOXACIN]	>= 64 ug ml-1	–	–	–	–	–	–	0.5 (≈ 1.51 µM)	–	–
CC[C@H]1OC(=O)[C@H](C)[C@@H](O[C@H]2C[C@@](C)(OC)[C@@H](O)[C@H](C)O2)[C@H](C)[C@@H](O[C@@H]2O[C@H](C)C[C@H](N(C)C)[C@H]2O)[C@](C)(O)C[C@@H](C)C(=O)[C@H](C)[C@@H](O)[C@]1(C)O [ERYTHROMYCIN]	–	–	–	–	–	–	–	0.5 (≈ 0.681 µM)	128 (≈ 174 µM)	–
CC(=O)n1ncc2c(B3OC(C)(C)C(C)(C)O3)cccc21	>= 64 ug ml-1	8	–	< 90	< 90	0	–	–	–	–
OB(O)c1ccsc1	>= 64 ug ml-1	8	–	< 90	< 90	0	–	–	–	–
OB(O)c1ccc(OCc2ccccc2)cc1	–	0.5	> 128	–	–	6	–	–	–	–
CC(=O)OCc1ccc(B(OC(C)(C)C(C)(C)O)OC(C)(C)C(C)(C)O)cc1	>= 64 ug ml-1	4	–	< 90	< 90	6	–	–	–	–
CC(C)(O)C(C)(C)OB(OC(C)(C)C(C)(C)O)c1cc(Cl)cnc1Cl	>= 64 ug ml-1	> 128	128 (≈ 326 µM)	< 90	–	–	–	–	–	–
CSc1ccc(B(O)O)cn1	>= 64 ug ml-1	8	–	< 90	< 90	0	–	–	–	–
CCOc1ccc(B(O)O)cn1	>= 64 ug ml-1	4	–	< 90	< 90	0	–	–	–	–
Cc1c(B(O)O)ccc2ccccc12	>= 64 ug ml-1	8	–	< 90	< 90	0	–	–	–	–

SMILES	MIC [1]	Activity [2] [µg/mL]	MIC [3] [µg/mL]	growth inhibition (GI) [4] [%]	growth inhibition (GI) [5] [%]	inhibition at 72 h, 10 µM [6] [%]	Activity [7] [µg/mL]	MIC [8] [µg/mL]	MIC [9] [µg/mL]	fold change (FC) [10]
O=Cc1ccc(B(O)O)cc1Cl	>= 64 ug ml-1	4	32 (≈ 174 µM)	–	–	100	32	–	–	–
Cc1cc(B(O)O)ccc1Cl	–	2	> 128	–	–	0	–	–	–	–
OB(O)c1ccc(OCc2ccccc2)nc1	>= 64 ug ml-1	1	–	< 90	< 90	2	–	–	–	4
OB(O)c1ccc(Oc2cncc(Cl)c2)nc1	>= 64 ug ml-1	8	–	< 90	< 90	0	–	–	–	–
OB(O)c1ccc2ccccc2c1	–	4	> 128	–	–	3	–	–	–	–
CC(C)(O)C(C)(C)OB(OC(C)(C)C(C)(C)O)c1ccc(Br)nc1	>= 64 ug ml-1	8	–	< 90	< 90	0	–	–	–	–
OB(O)c1cc(Br)cnc1F	>= 64 ug ml-1	128	> 128	< 90	–	–	–	–	–	–
OB(O)c1cnc2ccccc2c1	>= 64 ug ml-1	4	–	< 90	< 90	0	–	–	–	–
CC(C)(O)C(C)(C)OB(OC(C)(C)C(C)(C)O)c1ccnc(F)c1	>= 64 ug ml-1	2	–	< 90	< 90	0	–	–	–	–
CC(C)(O)C(C)(C)OB(OC(C)(C)C(C)(C)O)c1cncc(Cl)c1	>= 64 ug ml-1	> 128	128 (≈ 358 µM)	–	–	–	–	–	–	–
OB(O)c1ccc(Br)nc1	>= 64 ug ml-1	8	–	< 90	< 90	1	–	–	–	–
OB(O)c1ccc(Cl)nc1	>= 64 ug ml-1	8	–	< 90	< 90	1	–	–	–	–
CC1(C)S[C@@H]2[C@H](NC(=O)[C@H](N)c3ccccc3)C(=O)N2[C@H]1C(=O)O [AMPICILLIN]	>= 64 ug ml-1	–	–	–	–	–	–	0.25 (≈ 0.715 µM)	–	–
OB(O)c1ccc(Cl)cc1	–	1	64 (≈ 409 µM)	–	–	0	–	–	–	–
OB(O)c1cc(Cl)cnc1Cl	>= 64 ug ml-1	16	> 128	< 90	–	–	–	–	–	–
O=Cc1ccc2ccccc2c1 [2-NAPHTHALDEHYDE]	>= 64 ug ml-1	64	> 128	–	–	–	–	–	–	–
Oc1cccnc1	>= 64 ug ml-1	> 128	> 128	–	–	–	–	–	–	–
Oc1ccc(Cl)nc1	>= 64 ug ml-1	> 128	> 128	–	–	–	–	–	–	–
